pIC50: −log10 of the molar value. The source made the active and inactive calls. The rule behind the calls is not given here.
Key:
HL-60 [1] = test: Induction of cell death in human HL60 cells assessed as late apoptotic cells at 2 uM after 24 hrs by FDA/PI staining based flow cytometer (reference value: 0.01%); format: functional
HL-60 [2] = test: Induction of cell death in human HL60 cells assessed as late apoptotic cells at 4 uM after 24 hrs by FDA/PI staining based flow cytometer (reference value: 0.01%); format: functional
HL-60 [3] = test: Cytotoxicity against human HL60 cells after 72 hrs using trypan blue exclusion staining by DCC method; format: functional, cell-based; conditions: HL-60, 72 h
Procedure, shortened: (§1)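 For trypan blue dye-exclusion direct cell counting, HL-60 cells were seeded at 1 × 10⁵ cells/mL. Compound at 0–10 µM, or 1% DMSO control, was added after 24 h. Viable counts were taken after 24, 48 and 72 h. IC50 (50% inhibition of viability) came from growth curves, as mean ± S.D., n = 3.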

HL-60 [4] = test: Induction of cell death in human HL60 cells assessed as necrotic cells at 4 uM after 24 hrs by FDA/PI staining based flow cytometer (reference value: 5.87%); format: functional
HL-60 [5] = test: Induction of cell death in human HL60 cells assessed as early apoptotic cells at 4 uM after 24 hrs by FDA/PI staining based flow cytometer (reference value: 3.96%); format: functional
HL-60 [6] = test: Induction of cell death in human HL60 cells assessed as viable cells at 4 uM after 24 hrs by FDA/PI staining based flow cytometer (reference value: 90.16%); format: functional; conditions: HL-60, 24 h, read-out: Activity
HL-60 [7] = test: Induction of cell death in human HL60 cells assessed as necrotic cells at 2 uM after 24 hrs by FDA/PI staining based flow cytometer (reference value: 5.87%); format: functional
HL-60 [8] = test: Induction of cell death in human HL60 cells assessed as early apoptotic cells at 2 uM after 24 hrs by FDA/PI staining based flow cytometer (reference value: 3.96%); format: functional
HL-60 [9] = test: Induction of cell death in human HL60 cells assessed as viable cells at 2 uM after 24 hrs by FDA/PI staining based flow cytometer (reference value: 90.16%); format: functional; conditions: HL-60, 24 h, read-out: Activity
HL-60 [10] = test: Induction of necrosis in human HL60 cells assessed as cell shrinking at 2.5 uM after 24 hrs by propidium iodide staining based fluorescence microscopy; format: functional
HL-60 [11] = test: Cell cycle arrest in human HL60 cells assessed as accumulation at sub G0 phase at 1 uM after 48 hrs by propidium iodide staining based flow cytometry (reference value: 1.93%); format: functional
HL-60 [12] = test: Cell cycle arrest in human HL60 cells assessed as accumulation at sub G0 phase at 0.5 uM after 48 hrs by propidium iodide staining based flow cytometry (reference value: 1.93%); format: functional
HL-60 [13] = test: Cell cycle arrest in human HL60 cells assessed as accumulation at S phase at 1 uM after 48 hrs by propidium iodide staining based flow cytometry (reference value: 38.96%); format: functional
HL-60 [14] = test: Cell cycle arrest in human HL60 cells assessed as accumulation at S phase at 0.5 uM after 48 hrs by propidium iodide staining based flow cytometry (reference value: 38.96%); format: functional
HL-60 [15] = test: Cell cycle arrest in human HL60 cells assessed as accumulation at G2 phase at 1 uM after 48 hrs by propidium iodide staining based flow cytometry (reference value: 12.90%); format: functional
HL-60 [16] = test: Cell cycle arrest in human HL60 cells assessed as accumulation at G2 phase at 0.5 uM after 48 hrs by propidium iodide staining based flow cytometry (reference value: 12.90%); format: functional
HL-60 [17] = test: Cell cycle arrest in human HL60 cells assessed as accumulation at G1 phase at 1 uM after 48 hrs by propidium iodide staining based flow cytometry (reference value: 48.14%); format: functional
HL-60 [18] = test: Cell cycle arrest in human HL60 cells assessed as accumulation at G1 phase at 0.5 uM after 48 hrs by propidium iodide staining based flow cytometry (reference value: 48.14%); format: functional
HL-60 [19] = test: Induction of oxidative stress in BSO pretreated human HL60 cells assessed as superoxide production at 5 uM treated 6 hrs after BSO addition measured after 1 hr by DHE dye fluorescence microscopy; format: functional, cell-based
Procedure, shortened: (§2)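 HL-60 cells (4 × 10⁵) were cultured 24 h at 37 °C, then given 5 µM for 1 h, with or without 6 h pretreatment with 10 µM L-buthionine-sulfoximine. Dihydroethidium (20 µM) was then added for 20 min at 37 °C. Cells were washed in PBS and superoxide was viewed by fluorescence microscopy. Menadione served as positive control.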

HL-60 [20] = test: Induction of oxidative stress in human HL60 cells assessed as superoxide production at 5 uM after 1 hr by DHE dye based fluorescence microscopy; format: functional, cell-based; procedure, shortened: as §2
HL-60 [21] = test: Cytotoxicity against BSO pretreated human HL60 cells assessed as cell viability at 1 uM treated 6 hrs after BSO addition measured after 48 hrs by trypan blue exclusion assay; format: functional, cell-based
Procedure, shortened: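 HL-60 cells were pretreated 6 h with L-buthionine-sulfoximine (10 µM), then exposed to 1.5, 3.0 or 1.0 µM compound for 48 h. Viable cells were counted by trypan blue staining and expressed as percentage of all cells.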

HL-60 [22] = test: Decrease in intracellular glutathione level in human HL60 cells at 1 uM after 2 to 24 hrs by spectrophotometric analysis; format: functional, cell-based
[23] = Binding affinity to NAC assessed as second order rate constant at 1 mM at pH 6 after 10 mins by UV-visible spectrophotometry
Procedure, shortened: (§3)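 Reaction with N-acetyl-L-cysteine was run in 100 mM Tris/HCl containing 50% DMSO at 25 °C, with final 2c at 20 µM and NAC at 1 mM. pH was 6.0, 6.5 or 7.0. Spectral change was monitored by UV–vis, with the mixture held 10 min. Second-order rate constants k2 (M⁻¹ s⁻¹) are reported.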

[24] = Binding affinity to NAC assessed as second order rate constant at 1 mM at pH 6.5 after 10 mins by UV-visible spectrophotometry; procedure, shortened: as §3
HL-60 [25] = test: Drug uptake in human HL60 cells at 10 uM after 10 to 60 mins by RP-HPLC analysis; format: ADME, cell-based; conditions: hl-60, 10 µM
Procedure, shortened: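 HL-60 cells (2 × 10⁶/mL) were exposed to 10 µM for 10 or 60 min, washed twice in PBS and extracted with methanol (1 h, 4 °C). Extract was centrifuged at 6700 × g and injected (20 µL) onto a C18 RP-HPLC column. Mobile phase was methanol/50 mM ammonium formate 80:20, pH 4.5, at 0.5 mL/min and 25 °C, with detection at 370 nm.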

[26] = Binding affinity to NAC assessed as second order rate constant at 1 mM at pH 7 after 10 mins by UV-visible spectrophotometry; procedure, shortened: as §3
A2780 [27] = test: Drug uptake in human A2780 cells at 5 uM after 4 hrs by Hoechst staining based fluorescence microscopy; format: ADME, cell-based; conditions: a2780, 4 h
HL-60 [28] = test: Drug uptake in human HL60 cells at 5 uM after 4 hrs by Hoechst staining based fluorescence microscopy; format: ADME, cell-based; conditions: hl-60, 4 h
Procedure, shortened: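 HL-60 cells were exposed to 5 µM for 4 h at 37 °C, 5% CO₂, then washed in PBS. Intrinsic blue fluorescence was viewed by optical and fluorescence microscopy. Untreated control cells were stained with Hoechst 33342 (10 µM, 10 min).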

NIH3T3 = test: Cytotoxicity against mouse NIH/3T3 cells after 72 hrs by MTT assay; format: cell-based; conditions: NIH3T3, 72 h
A2780 [29] = test: Cytotoxicity against human A2780 cells after 72 hrs by MTT assay; format: functional, cell-based; conditions: A2780, 72 h
Procedure, shortened: (§4)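 HL-60, L1210 and A2780 cells were grown in RPMI 1640 with 10% FBS, penicillin and streptomycin at 37 °C, 5% CO₂; HL-60 and A2780 medium also had 2 mM glutamine. Cells were exposed to 0–30 µM for 48 or 72 h. Viability was read by MTT microculture tetrazolium assay and IC50 was determined.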

HL-60 [30] = test: Cytotoxicity against human HL60 cells after 48 hrs using trypan blue exclusion staining by DCC method; format: functional, cell-based; conditions: HL-60, 48 h; procedure, shortened: as §1
A2780 [31] = test: Cytotoxicity against human A2780 cells after 48 hrs by MTT assay; format: functional, cell-based; conditions: A2780, 48 h; procedure, shortened: as §4
L1210 [32] = test: Cytotoxicity against mouse L1210 cells after 72 hrs by MTT assay; format: functional, cell-based; conditions: L1210, 72 h; procedure, shortened: as §4
L1210 [33] = test: Cytotoxicity against mouse L1210 cells after 48 hrs by MTT assay; format: functional, cell-based; conditions: L1210, 48 h; procedure, shortened: as §4
HL-60 [34] = test: Cytotoxicity against human HL60 cells after 48 hrs by MTT assay; format: functional, cell-based; conditions: HL-60, 48 h; procedure, shortened: as §4
HL-60 [35] = test: Cytotoxicity against human HL60 cells after 72 hrs by MTT assay; format: functional, cell-based; conditions: HL-60, 72 h; procedure, shortened: as §4
Nucleic Acid [36] = test: Ratio of acridine orange K to compound K for calf thymus DNA by spectrofluorimetry based McGhee von Hippel method; format: nucleic-acid assay; conditions: Bos taurus
Nucleic Acid [37] = test: Ratio of daunomycin K to compound K for calf thymus DNA by spectrofluorimetry based McGhee von Hippel method; format: nucleic-acid assay; conditions: Bos taurus
Nucleic Acid [38] = test: Ratio of proflavine K to compound K for calf thymus DNA by spectrofluorimetry based McGhee von Hippel method; format: nucleic-acid assay; conditions: Bos taurus
Nucleic Acid [39] = test: Binding affinity to calf thymus DNA assessed as intercalation at 26.7 uM by fluorometric titration analysis; format: nucleic-acid assay; conditions: Bos taurus
Procedure, shortened: (§5)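 Fluorescence titration used compound at 26.7 µM in 0.01 M Tris buffer (pH 7.4, 24 °C). ctDNA was added stepwise from 0 to 32 µM bp at 2 µM intervals until spectra stopped changing. Excitation was 384 nm and emission was read at 410–470 nm. Binding constant K was derived by the McGhee–von Hippel method from Scatchard plot data.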

Nucleic Acid [40] = test: Binding affinity to calf thymus DNA assessed as binding constant by spectrofluorimetry based McGhee von Hippel method; format: nucleic-acid assay; conditions: Bos taurus; procedure, shortened: as §5
Nucleic Acid [41] = test: Binding affinity to calf thymus DNA assessed as melting temperature at 5 uM at pH 7.1 by thermal denaturation assay; format: nucleic-acid assay; conditions: Bos taurus
Nucleic Acid [42] = test: Binding affinity to calf thymus DNA assessed as hypochromicity at 25 uM by UV-visible spectrophotometry; format: nucleic-acid assay; conditions: Bos taurus
Procedure, shortened: (§6)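 Absorption spectra were taken in 0.01 M Tris buffer, pH 7.4. Compounds were diluted from DMSO stock to a final 25 µM. Sonicated calf thymus DNA in TE buffer was added at 0–30 µM bp, with concentration set by A260. Shift of λmax (free vs bound) and % hypochromicity were recorded.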

Nucleic Acid [43] = test: Binding affinity to calf thymus DNA assessed as bathochromic shift at 25 uM by UV-visible spectrophotometry; format: nucleic-acid assay; conditions: Bos taurus; procedure, shortened: as §6

Compound: COC(=O)/C=C1\S/C(=N\c2c3ccccc3nc3ccccc23)N(c2ccc(Br)cc2)C1=O
- Activity (HL-60 [1]): 0.03%
- Activity (HL-60 [2]): 0.01%
- pIC50 (HL-60 [3]): 6.05
- Activity (HL-60 [4]): 62.62%
- Activity (HL-60 [5]): 19.57%
- viability at 4 µM (HL-60 [6]): 17.8%
- Activity (HL-60 [7]): 22.87%
- Activity (HL-60 [8]): 68.64%
- viability at 2 µM (HL-60 [9]): 8.46%
- Activity (HL-60 [10]): Active
- Activity (HL-60 [11]): 25.85%
- Activity (HL-60 [12]): 21.7%
- Activity (HL-60 [13]): 11.99%
- Activity (HL-60 [14]): 38.4%
- Activity (HL-60 [15]): 5.08%
- Activity (HL-60 [16]): 10.56%
- Activity (HL-60 [17]): 82.93%
- Activity (HL-60 [18]): 51.04%
- Activity (HL-60 [19]): Active
- Activity (HL-60 [20]): Active
- Activity (HL-60 [21]): Active
- Activity (HL-60 [22]): Active
- Activity [23]: 2 M⁻¹ s⁻¹
- Activity [24]: 3.8 M⁻¹ s⁻¹
- Drug uptake (HL-60 [25]): Active
- Activity [26]: 9.9 M⁻¹ s⁻¹
- Drug uptake (A2780 [27]): Active
- Drug uptake (HL-60 [28]): Active
- pIC50 (NIH3T3): 5.46
- pIC50 (A2780 [29]): 5.11
- pIC50 (HL-60 [30]): 5.80
- pIC50 (A2780 [31]): 4.90
- pIC50 (L1210 [32]): 5.51
- pIC50 (L1210 [33]): 5.77
- pIC50 (HL-60 [34]): 5.85
- pIC50 (HL-60 [35]): 5.89
- Ratio (Nucleic Acid [36]): 10
- Ratio (Nucleic Acid [37]): 10
- Ratio (Nucleic Acid [38]): 10
- Activity (Nucleic Acid [39]): Active
- K (Nucleic Acid [40]): 5.89 ×10⁶ /M
- Tm (Nucleic Acid [41]): 81 °C
- Activity (Nucleic Acid [42]): 24.2%
- Activity (Nucleic Acid [43]): Active

— ChEMBL document CHEMBL2203053, “DNA binding acridine-thiazolidinone agents affecting intracellular glutathione” (Bioorg Med Chem, 2012)
